Data reported in ChEMBL document CHEMBL4261634, “Design and optimization of 2,3-dihydrobenzo[b][1,4]dioxine propanoic acids as novel GPR40 agonists with improved pharmacokinetic and safety profiles” (Bioorg Med Chem, 2018).
The source made the active and inactive calls. The rule behind the calls is not given here.

Key:
Cytochrome P450 2C19 = Cytochrome P450 2C19 (Homo sapiens, UniProt P33261); assay: Inhibition of CYP2C19 (unknown origin); format: ADME
Cytochrome P450 3A4 = Cytochrome P450 3A4 (Homo sapiens, UniProt P08684); assay: Inhibition of CYP3A4 (unknown origin); format: ADME
[1] = Tmax in Sprague-Dawley rat at 10 mg/kg, po by LC-ESI-MS analysis; format: ADME, organism-based; settings: in vivo
Procedure, shortened: (§1)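 SD rats dosed orally (3 or 10 mg/kg) or by intravenous injection (1 mg/kg). Plasma PK parameters derived per route: Cmax, AUC0-t, Tmax, t1/2 and F after oral dosing; CL, AUC0-t, MRT, t1/2 and Vdss after iv dosing. Mean ± SD from three independent experiments (n = 3).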

Rattus norvegicus [2] = assay: Subacute toxicity in Sprague-Dawley rat assessed as effect on organ coefficients at 50 to 100 mg/kg, po administered once daily for 2 weeks; format: organism-based; settings: in vivo, 336 h
Procedure, shortened: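 SD rats dosed orally once daily for two weeks at 50 mg/kg and 100 mg/kg. Subacute toxicity was assessed over the dosing period from survival rate, behaviour, food intake and organ coefficients.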

[3] = AUC (0 to t) in Sprague-Dawley rat at 3 mg/kg, po by LC-ESI-MS analysis; format: ADME, organism-based; settings: in vivo; procedure, shortened: as §1
Rattus norvegicus [4] = assay: Antidiabetic activity in Sprague-Dawley rat assessed as reduction in blood glucose excursion at 10 to 20 mg/kg, po administered 60 mins prior to glucose challenge by OGTT; format: functional, organism-based
Procedure, shortened: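 OGTT in SD rats: compound given orally 60 min before a 3.0 g/kg glucose challenge. Blood glucose followed over time, and AUC0-60min or AUC0-120min calculated versus vehicle group. Mean ± SD, n = 8.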

[5] = AUC (0 to t) in Sprague-Dawley rat at 1 mg/kg, iv by LC-ESI-MS analysis; format: ADME, organism-based; settings: in vivo; procedure, shortened: as §1
[6] = target: Voltage-gated inwardly rectifying potassium channel KCNH2 (Homo sapiens, UniProt Q12809); assay: Inhibition of human ERG by patch-clamp assay
Procedure, shortened: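 hERG K+ channel inhibition measured by patch clamp to give IC50.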

Chain of Cytochrome P450 2C19 (P33261 whole entry): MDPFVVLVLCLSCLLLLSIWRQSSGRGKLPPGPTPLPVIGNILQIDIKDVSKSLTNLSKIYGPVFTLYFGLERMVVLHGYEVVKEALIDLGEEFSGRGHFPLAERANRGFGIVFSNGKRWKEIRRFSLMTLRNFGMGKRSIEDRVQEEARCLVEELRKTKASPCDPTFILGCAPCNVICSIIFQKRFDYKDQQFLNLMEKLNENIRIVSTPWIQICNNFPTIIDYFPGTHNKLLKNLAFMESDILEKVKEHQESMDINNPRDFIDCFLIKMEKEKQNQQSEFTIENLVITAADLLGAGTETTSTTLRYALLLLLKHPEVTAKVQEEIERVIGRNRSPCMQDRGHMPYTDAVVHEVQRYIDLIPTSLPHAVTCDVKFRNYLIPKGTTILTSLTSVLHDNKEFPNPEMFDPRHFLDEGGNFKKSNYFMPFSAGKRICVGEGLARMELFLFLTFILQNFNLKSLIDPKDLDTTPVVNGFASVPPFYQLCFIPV
Chain of Voltage-gated inwardly rectifying potassium channel KCNH2 (Q12809 whole entry): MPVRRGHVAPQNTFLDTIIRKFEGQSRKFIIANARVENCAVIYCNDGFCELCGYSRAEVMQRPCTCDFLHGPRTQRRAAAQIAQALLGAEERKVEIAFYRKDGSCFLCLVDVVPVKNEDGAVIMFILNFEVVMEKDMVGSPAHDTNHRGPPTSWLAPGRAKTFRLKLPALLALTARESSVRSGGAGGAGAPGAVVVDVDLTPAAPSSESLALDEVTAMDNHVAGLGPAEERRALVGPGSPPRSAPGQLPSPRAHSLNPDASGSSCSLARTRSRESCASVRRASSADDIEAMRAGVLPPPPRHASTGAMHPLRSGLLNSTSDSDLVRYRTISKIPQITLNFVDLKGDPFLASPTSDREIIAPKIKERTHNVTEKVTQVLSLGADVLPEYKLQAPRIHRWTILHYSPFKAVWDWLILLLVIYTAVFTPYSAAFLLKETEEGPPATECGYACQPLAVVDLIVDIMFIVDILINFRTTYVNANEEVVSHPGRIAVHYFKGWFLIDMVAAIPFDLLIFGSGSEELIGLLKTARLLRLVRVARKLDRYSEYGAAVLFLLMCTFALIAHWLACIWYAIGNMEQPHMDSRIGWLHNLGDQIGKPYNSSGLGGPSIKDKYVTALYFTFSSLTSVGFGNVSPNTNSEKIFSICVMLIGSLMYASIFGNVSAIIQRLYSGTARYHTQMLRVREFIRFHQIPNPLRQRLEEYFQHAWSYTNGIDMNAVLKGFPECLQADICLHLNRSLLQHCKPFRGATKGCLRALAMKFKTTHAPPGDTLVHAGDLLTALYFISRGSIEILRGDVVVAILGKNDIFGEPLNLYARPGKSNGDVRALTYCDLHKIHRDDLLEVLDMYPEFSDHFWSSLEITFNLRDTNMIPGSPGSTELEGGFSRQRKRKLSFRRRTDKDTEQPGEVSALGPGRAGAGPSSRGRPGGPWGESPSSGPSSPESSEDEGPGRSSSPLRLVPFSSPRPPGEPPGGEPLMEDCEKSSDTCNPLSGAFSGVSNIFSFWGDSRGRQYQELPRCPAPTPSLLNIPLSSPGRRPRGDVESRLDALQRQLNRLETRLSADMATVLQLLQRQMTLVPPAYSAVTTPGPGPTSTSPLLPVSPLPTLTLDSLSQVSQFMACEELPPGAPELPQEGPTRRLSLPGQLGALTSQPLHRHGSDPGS
Chain of Cytochrome P450 3A4 (P08684 whole entry): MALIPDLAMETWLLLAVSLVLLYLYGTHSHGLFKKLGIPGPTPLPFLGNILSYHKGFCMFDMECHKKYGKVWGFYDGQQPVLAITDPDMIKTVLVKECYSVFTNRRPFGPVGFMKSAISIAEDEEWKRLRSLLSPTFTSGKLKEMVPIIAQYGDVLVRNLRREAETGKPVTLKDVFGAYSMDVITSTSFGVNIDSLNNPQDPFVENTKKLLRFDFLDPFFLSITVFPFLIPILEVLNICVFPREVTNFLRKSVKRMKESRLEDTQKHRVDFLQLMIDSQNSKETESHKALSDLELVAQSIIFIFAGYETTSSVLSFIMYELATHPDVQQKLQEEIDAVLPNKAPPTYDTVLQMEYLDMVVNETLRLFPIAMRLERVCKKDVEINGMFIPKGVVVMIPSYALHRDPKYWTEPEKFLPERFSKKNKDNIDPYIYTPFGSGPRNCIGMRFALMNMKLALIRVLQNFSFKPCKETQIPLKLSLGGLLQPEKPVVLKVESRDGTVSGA

CC#C[C@@H](CC(=O)O)c1ccc(OC[C@H]2COc3ccc(Cl)cc3O2)cc1
IC50 (Cytochrome P450 2C19): > 100 µM
IC50 (Cytochrome P450 3A4): > 100 µM
Tmax [1]: 4 h
Activity (Rattus norvegicus [2]): Non-Toxic
AUC(0-t) [3]: 140 µg·h/mL
Activity (Rattus norvegicus [4]): Active
AUC(0-t) [5]: 71.4 µg·h/mL
IC50 [6]: > 40 µM
